From ChEMBL document CHEMBL1152867, “Targeting QseC signaling and virulence for antibiotic development” (Science, 2008)
Calls of active or inactive are those of the source. The calls are words filed in the database; no cut-off is given here.

Legend:
[1] = system: Francisella tularensis subsp. tularensis SCHU S4; assay: Inhibition of virulence gene mglA expression in Francisella tularensis SCHU S4 at 5 pM by quantitative real-time PCR; assay type: functional, organism-based
[2] = Clearance in CD1 mouse at 20 mg/kg, po; assay type: ADME, organism-based; set-up: dose 20 mg/kg, route oral; details: in vivo
In short: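 Terminal cardiac bleeds were taken in groups of three at set times. Plasma was acetonitrile-precipitated with internal standard and analysed by LC/MS/MS against a spiked-plasma standard curve. Parameters came from noncompartmental analysis.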

[3] = biological target: Beta-1 adrenergic receptor (Homo sapiens) (UniProt P08588); assay: Effect on dobutamine-induced human beta-1-adrenergic receptor activation expressed in HEK293 cells assessed as cAMP release at 5 uM; assay type: functional, cell-based
Beta-1 adrenergic receptor (Homo sapiens), sequence (P08588 whole entry, looked up): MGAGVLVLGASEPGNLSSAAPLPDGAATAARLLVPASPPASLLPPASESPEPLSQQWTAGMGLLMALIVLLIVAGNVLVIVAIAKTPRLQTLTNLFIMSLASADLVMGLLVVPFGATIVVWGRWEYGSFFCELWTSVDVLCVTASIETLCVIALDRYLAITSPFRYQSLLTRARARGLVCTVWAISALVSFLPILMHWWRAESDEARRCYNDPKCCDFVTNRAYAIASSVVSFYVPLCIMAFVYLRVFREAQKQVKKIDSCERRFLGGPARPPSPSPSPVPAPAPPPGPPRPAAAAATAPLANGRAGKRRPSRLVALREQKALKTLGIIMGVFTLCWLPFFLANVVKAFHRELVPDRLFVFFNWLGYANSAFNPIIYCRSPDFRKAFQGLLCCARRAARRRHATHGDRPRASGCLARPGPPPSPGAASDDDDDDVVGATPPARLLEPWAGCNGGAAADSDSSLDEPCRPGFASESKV
In short: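 HEK293 cells carried an EPAC-based cAMP BRET reporter. The agonist for β1 (exogenous) was 1 nM dobutamine, for β2 (endogenous) 100 nM terbutaline, and for β3 (exogenous) 10 nM BRL37344. Each agonist was given alone or with 5 μM compound. Live-cell cAMP was read as triplicate means, representative of 3 experiments.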

[4] = system: Francisella tularensis subsp. tularensis SCHU S4; assay: Antibacterial activity against Francisella tularensis SCHU S4 infected in mouse J774 cells assessed as reduction in bacterial CFU at 5 nM relative to control; assay type: functional
Mus musculus [5] = assay: Toxicity in CD1 mouse assessed as basophil counts at 20 mg/kg, po administered daily once for 5 days measured 3 days after final dose; assay type: organism-based; set-up: dose 20 mg/kg, route oral; details: in vivo, 72 h
In short: (§1)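 Female CD-1 mice (~22 g), three per group, given 20 mg/kg by oral gavage once daily for 5 days. Vehicle-only mice served as controls. Animals were weighed and observed daily. Three days after the last dose they were weighed and sacrificed. Blood was taken for chemistry and complete blood counts, and organs were weighed.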

Mus musculus [6] = assay: Toxicity in CD1 mouse assessed as change in kidney weight at 20 mg/kg, po administered daily once for 5 days measured 3 days after final dose; assay type: organism-based; set-up: dose 20 mg/kg, route oral; details: in vivo, 72 h; in short: as §1
[7] = Oral bioavailability in CD1 mouse at 20 mg/kg; assay type: ADME, organism-based; details: in vivo
In short: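 Female CD-1 mice received 20 mg/kg either as an i.v. bolus or by oral gavage, in the same DMSO/PEG400/Tween 80/bicarbonate pH 9 vehicle. Plasma levels were measured by LC/MS/MS. Bioavailability = AUCoral/AUCiv × Doseiv/Doseoral, using noncompartmental AUCs.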

Escherichia coli [8] = assay: Antibacterial activity against Escherichia coli infected in New Zealand white rabbit assessed as inhibition of bacterial colonization in cecum at 20 mg/kg pretreated before 3 hrs of bacterial challenge; assay type: functional, organism-based; set-up: dose 20 mg/kg; details: Caecum
Escherichia coli [9] = assay: Inhibition of Escherichia coli attaching-effacing lesions formation in infected human HeLa cells at 5 pM by FAS test; assay type: functional, organism-based
In short: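 HeLa monolayers on glass coverslips were infected with a 1:100 dilution of overnight LB cultures for 6 h at 37 °C, 5% CO2. Cells were permeabilized with 0.2% Triton X-100 and stained with FITC-phalloidin for actin and propidium iodide for bacteria. Whole fields of ≥6 coverslips per strain were scored for AE lesions by fluorescence microscopy.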

[10] = system: Francisella tularensis subsp. tularensis SCHU S4; assay: Inhibition of virulence gene pdpA expression in Francisella tularensis SCHU S4 at 5 pM by quantitative real-time PCR; assay type: functional, organism-based
Escherichia coli [11] = assay: Inhibition of AI3-induced Qsec-dependent virulence gene stx2A expression in Escherichia coli at 5 pM by quantitative real-time PCR; assay type: functional, organism-based
Mus musculus [12] = assay: Toxicity in CD1 mouse assessed as aspartate transaminase levels at 20 mg/kg, po administered daily once for 5 days measured 3 days after final dose; assay type: organism-based; set-up: dose 20 mg/kg, route oral; details: in vivo, 72 h
Mus musculus [13] = assay: Toxicity in CD1 mouse assessed as RBC counts at 20 mg/kg, po administered daily once for 5 days measured 3 days after final dose; assay type: organism-based; set-up: dose 20 mg/kg, route oral; details: in vivo, 72 h
Mus musculus [14] = assay: Toxicity in CD1 mouse assessed as change in brain weight at 20 mg/kg, po administered daily once for 5 days measured 3 days after final dose; assay type: organism-based; set-up: dose 20 mg/kg, route oral; details: in vivo; in short: as §1
Salmonella typhimurium [15] = assay: Bacteriostatic activity against Salmonella Typhimurium SL1344 at 1 uM; assay type: functional, organism-based; details: Salmonella enterica subsp. enterica serovar Typhimurium str. SL1344
Salmonella typhimurium [16] = assay: Inhibition of norepinephrine-induced virulence gene sifA expression in Salmonella Typhimurium at 5 pM; assay type: functional, organism-based; details: Salmonella enterica subsp. enterica serovar Typhimurium
Escherichia coli [17] = assay: Inhibition of [3H]norepinephrine binding to Escherichia coli Qsec at 5 fM by liposome-based scintillation counting assay
In short: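 Liposomes reconstituted with QseC were loaded with tritiated norepinephrine (5 μM) by freeze-thaw in liquid N2 and held 10 min at room temperature, so unbound signal could diffuse out. They were pelleted at 12,000g for 5 min and counted for tritium. Counts were normalized to liposomes loaded with 5 μM tyrosine. Compound was tested at 5 pM and 5 fM.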

Mus musculus [18] = assay: Toxicity in CD1 mouse assessed as change in heart weight at 20 mg/kg, po administered daily once for 5 days measured 3 days after final dose; assay type: organism-based; set-up: dose 20 mg/kg, route oral; details: in vivo; in short: as §1
Mus musculus [19] = assay: Toxicity in CD1 mouse assessed as change in liver weight at 20 mg/kg, po administered daily once for 5 days measured 3 days after final dose; assay type: organism-based; set-up: dose 20 mg/kg, route oral; details: in vivo, 72 h; in short: as §1
Mus musculus [20] = assay: Toxicity in CD1 mouse assessed as change in lung weight at 20 mg/kg, po administered daily once for 5 days measured 3 days after final dose; assay type: organism-based; set-up: dose 20 mg/kg, route oral; details: in vivo, 72 h; in short: as §1
Mus musculus [21] = assay: Toxicity in CD1 mouse assessed as total bilirubin levels at 20 mg/kg, po administered daily once for 5 days measured 3 days after final dose; assay type: organism-based; set-up: dose 20 mg/kg, route oral; details: in vivo, 72 h; in short: as §1
Salmonella typhimurium [22] = assay: Bacteriostatic activity against Salmonella Typhimurium SL1344 at 1 uM in presence of epinephrine; assay type: functional, organism-based; details: Salmonella enterica subsp. enterica serovar Typhimurium str. SL1344
Escherichia coli [23] = assay: Inhibition of epinephrine-induced EspB protein secretion in Escherichia coli 8624 at 5 nM by Western blot; assay type: functional, organism-based
In short: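 Secreted proteins in cell-free supernatant were TCA-precipitated and immunoblotted with rabbit polyclonal anti-EspA and anti-EspB, with ECL detection.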

Escherichia coli [24] = assay: Antibacterial activity against Escherichia coli infected in New Zealand white rabbit assessed as inhibition of bacterial colonization in cecum at 20 mg/kg administered 24 hrs post-bacterial challenge; assay type: functional, organism-based; set-up: dose 20 mg/kg; details: Caecum
Escherichia coli [25] = assay: Inhibition of AI3-induced Qsec-dependent virulence gene ler expression in Escherichia coli at 5 pM by quantitative real-time PCR; assay type: functional, organism-based
[26] = Terminal half life in CD1 mouse at 20 mg/kg, iv administered as bolus dose; assay type: ADME, organism-based; set-up: dose 20 mg/kg, route intravenous; details: in vivo, read-out: beta t1/2
In short: (§2)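 Groups of three were bled terminally by cardiac puncture at set times. Plasma was acetonitrile-precipitated with internal standard and quantified by electrospray LC/MS/MS against a plasma standard curve (10-1000 ng/ml). Noncompartmental analysis was used.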

[27] = biological target: Beta-1 adrenergic receptor (Homo sapiens) (UniProt P08588); assay: Activation of human beta-1-adrenergic receptor expressed in HEK293 cells assessed as cAMP release at 5 uM; assay type: functional, cell-based
In short: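 Live HEK293 cells carried an EPAC-based cAMP BRET reporter and expressed endogenous β2 or exogenous β1 or β3 adrenergic receptors. Cells were exposed to test compound alone at 5 μM. Values are means of triplicates, representative of 3 experiments.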

[28] = AUC in CD1 mouse at 20 mg/kg, iv administered as bolus dose; assay type: ADME, organism-based; set-up: dose 20 mg/kg, route intravenous; details: plasma; in short: as §2
Mus musculus [29] = assay: Toxicity in CD1 mouse assessed as mean corpuscular hemoglobin at 20 mg/kg, po administered daily once for 5 days measured 3 days after final dose; assay type: organism-based; set-up: dose 20 mg/kg, route oral; details: in vivo, 72 h; in short: as §1
Mus musculus [30] = assay: Toxicity in C3H HeN mouse at 20 mg/kg, po administered as single dose; assay type: organism-based; set-up: dose 20 mg/kg, route oral; details: in vivo
Mus musculus [31] = assay: Toxicity in CD1 mouse assessed as mean corpuscular hemoglobin concentration at 20 mg/kg, po administered daily once for 5 days measured 3 days after final dose; assay type: organism-based; set-up: dose 20 mg/kg, route oral; details: in vivo, 72 h; in short: as §1

With `O=S(=O)(Nc1ccccc1)c1ccc(NC(=S)Nc2ccccc2)cc1` the Activity [1] was “Active”, the CL/F [2] was 2.34 mL/min and the Activity [3] was “inactive”. The “fold change (FC)” value [4] was 10, the Activity (Mus musculus [5]) was 0% and the Activity (Mus musculus [6]) was “Non-toxic”. The bioavailability [7] was 69.3%, the Activity (Escherichia coli [8]) was “inactive” and the Activity (Escherichia coli [9]) was “Active”. For the same compound, the Activity [10] was “Active”, the Activity (Escherichia coli [11]) was “Active” and the Activity (Mus musculus [12]) was 120.3 U/L. The Activity (Mus musculus [13]) was 7.4 M/uL, the Activity (Mus musculus [14]) was “Non-toxic” and the Activity (Salmonella typhimurium [15]) was “inactive”. The Activity (Salmonella typhimurium [16]) was “Active”, the Activity (Escherichia coli [17]) was “inactive” and the Activity (Mus musculus [18]) was “Non-toxic”. For the same compound, the Activity (Mus musculus [19]) was “Non-toxic”, the Activity (Mus musculus [20]) was “Non-toxic” and the Activity (Mus musculus [21]) was 0.2 mg/dL. The Activity (Salmonella typhimurium [22]) was “inactive”, the Activity (Escherichia coli [23]) was “Active” and the Activity (Escherichia coli [24]) was “inactive”. For the same compound, the Activity (Escherichia coli [25]) was “Active”, the half-life [26] was 5.65 h and the Activity [27] was “inactive”. The AUC [28] was 5010 ng·h/mL, the Activity (Mus musculus [29]) was 16.1 pg and the Activity (Mus musculus [30]) was “Non-toxic”. For the same compound, the Activity (Mus musculus [31]) was 31.3 g/dL.
